Active and inactive are the calls of the source. The rule behind the calls is not given here.
Tests used:
Mus musculus = organism: Mus musculus; experiment: Inhibition of hedgehog signaling pathway in mouse NIH/3T3 cells assessed as reduction in edogenous expression of Gli2 protein by immunoblot analysis; type: cell-based
Summary of the method: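 NIH-3T3 cells cultured in 10% FBS were exposed to compound at various concentrations for 24 h. Endogenous Gli1 and Gli2 detected by Western blot.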

[1] = target: T1, Zinc finger protein GLI1 (Homo sapiens) (UniProt P08151); experiment: Inhibition of biotin-labeled Gli1binding sequence binding to Flag-tagged Gli1 (unknown origin) expressed in mouse NIH/3T3 cells at 1 uM by EMSA; type: cell-based
T1 sequence (whole entry): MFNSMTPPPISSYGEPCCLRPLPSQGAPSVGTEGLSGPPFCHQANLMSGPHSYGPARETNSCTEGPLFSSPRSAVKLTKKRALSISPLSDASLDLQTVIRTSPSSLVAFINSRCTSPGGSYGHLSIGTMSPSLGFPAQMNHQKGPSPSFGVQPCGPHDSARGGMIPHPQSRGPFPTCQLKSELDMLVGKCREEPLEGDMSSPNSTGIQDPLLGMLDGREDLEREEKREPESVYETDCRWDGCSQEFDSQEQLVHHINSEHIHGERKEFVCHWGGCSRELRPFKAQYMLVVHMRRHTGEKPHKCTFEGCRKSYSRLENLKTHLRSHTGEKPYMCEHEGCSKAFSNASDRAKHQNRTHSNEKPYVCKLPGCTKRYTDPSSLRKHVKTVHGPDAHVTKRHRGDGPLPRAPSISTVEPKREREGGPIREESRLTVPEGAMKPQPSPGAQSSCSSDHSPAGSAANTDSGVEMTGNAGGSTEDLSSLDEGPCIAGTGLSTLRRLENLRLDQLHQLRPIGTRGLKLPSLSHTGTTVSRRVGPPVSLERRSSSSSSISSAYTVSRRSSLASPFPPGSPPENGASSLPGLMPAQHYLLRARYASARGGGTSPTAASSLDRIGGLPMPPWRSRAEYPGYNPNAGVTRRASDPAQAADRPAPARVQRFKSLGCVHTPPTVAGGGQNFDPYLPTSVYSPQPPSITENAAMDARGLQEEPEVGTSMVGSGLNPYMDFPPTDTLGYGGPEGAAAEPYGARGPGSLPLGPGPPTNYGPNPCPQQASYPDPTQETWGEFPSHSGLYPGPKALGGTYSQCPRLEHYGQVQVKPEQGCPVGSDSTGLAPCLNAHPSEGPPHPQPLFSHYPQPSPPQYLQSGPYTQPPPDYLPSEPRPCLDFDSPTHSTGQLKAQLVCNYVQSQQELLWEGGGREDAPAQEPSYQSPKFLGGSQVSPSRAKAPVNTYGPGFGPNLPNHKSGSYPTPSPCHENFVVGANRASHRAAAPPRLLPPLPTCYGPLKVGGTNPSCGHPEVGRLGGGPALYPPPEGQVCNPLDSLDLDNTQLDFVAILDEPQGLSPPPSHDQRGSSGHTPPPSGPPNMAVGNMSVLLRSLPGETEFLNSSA
Summary of the method: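 EMSA with biotin-labeled Gli-binding sequence from the twist1 promoter, probing Gli1 DNA binding. Unlabeled Gli-binding sequence served as competitor.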

COc1ccc(CN2C[C@@H]3CN(S(=O)(=O)c4ccc(Cl)cc4)CC[C@@H]3Oc3c(NC(=O)C4CC4)cccc3C2=O)cc1 (racemic)
inhibition (Mus musculus): Dose-dependent effect | inhibition [1]: inactive

From ChEMBL document CHEMBL4017514, “Discovery of Novel Macrocyclic Hedgehog Pathway Inhibitors Acting by Suppressing the Gli-Mediated Transcription” (J Med Chem, 2017)
